From ChEMBL document CHEMBL3120083, “Discovery of N-[4-[6-tert-butyl-5-methoxy-8-(6-methoxy-2-oxo-1H-pyridin-3-yl)-3-quinolyl]phenyl]methanesulfonamide (RG7109), a potent inhibitor of the hepatitis C virus NS5B polymerase” (J Med Chem, 2014)
≈ marks a conversion by molar mass, not a printed value.

tested on: Hepatitis C virus; assay: Ratio of EC50 for Hepatitis C virus genotype 1b Con1 in presence of human serum to EC50 for Hepatitis C virus genotype 1b Con1; format: functional, Hepacivirus hominis, isolate Con1; conditions: not given

| SMILES | Ratio EC50 |
| --- | --- |
| COc1c(C(C)(C)C)cc(-n2ccc(=O)[nH]c2=O)c2ncc(-c3ccc(NS(C)(=O)=O)cc3)cc12 | 1.7 |
| COc1c(C(C)(C)C)cc(-c2ccc[nH]c2=O)c2ncc(-c3ccc(NS(C)(=O)=O)cc3)cc12 | 0.8 |
| COc1c(C(C)(C)C)cc(N2CCC(=O)NC2=O)c2ncc(-c3ccc(NS(C)(=O)=O)cc3)cc12 | 1.7 |

tested on: Hepatitis C virus; assay: Ratio of EC50 for Hepatitis C virus genotype 1a H77 in presence of human serum to EC50 for Hepatitis C virus genotype 1a H77; format: functional, Hepacivirus hominis; conditions: not given

| SMILES | Ratio EC50 |
| --- | --- |
| COc1c(C(C)(C)C)cc(-n2ccc(=O)[nH]c2=O)c2ncc(-c3ccc(NS(C)(=O)=O)cc3)cc12 | 1.7 |
| COc1c(C(C)(C)C)cc(-c2ccc[nH]c2=O)c2ncc(-c3ccc(NS(C)(=O)=O)cc3)cc12 | 0.8 |
| COc1c(C(C)(C)C)cc(N2CCC(=O)NC2=O)c2ncc(-c3ccc(NS(C)(=O)=O)cc3)cc12 | 1.7 |

tested on: Hepatitis C virus; assay: Antiviral activity against Hepatitis C virus genotype 1b Con1 infected in human 2209-23 cells after 72 hrs by luciferase reporter gene assay in presence of 40% human serum; format: functional, organism-based, Hepacivirus hominis; conditions: isolate Con1, 2209-23, 72 h

| SMILES | EC90 | EC50 |
| --- | --- | --- |
| COc1c(/C=C/c2ccc(NS(C)(=O)=O)cc2)cc(-c2cc(F)c[nH]c2=O)cc1C(C)(C)C | 128 nM |  |
| COc1c(C(C)(C)C)cc(-n2ccc(=O)[nH]c2=O)c2ncc(-c3ccc(NS(C)(=O)=O)cc3)cc12 | 29 nM | 5.6 nM |
| COc1c(C(C)(C)C)cc(-c2ccc[nH]c2=O)c2ncc(-c3ccc(NS(C)(=O)=O)cc3)cc12 | 47 nM | 11 nM |
| COc1c(C(C)(C)C)cc(N2CCC(=O)NC2=O)c2ncc(-c3ccc(NS(C)(=O)=O)cc3)cc12 | 20 nM | 3.5 nM |

tested on: Hepatitis C virus; assay: Antiviral activity against Hepatitis C virus genotype 1a H77 infected in human 2209-23 cells after 72 hrs by luciferase reporter gene assay in presence of 40% human serum; format: functional, organism-based, Hepacivirus hominis; conditions: genotype 1a H77, 2209-23, 72 h

| SMILES | EC90 | EC50 |
| --- | --- | --- |
| COc1c(/C=C/c2ccc(NS(C)(=O)=O)cc2)cc(-c2cc(F)c[nH]c2=O)cc1C(C)(C)C | 531 nM |  |
| COc1c(C(C)(C)C)cc(-n2ccc(=O)[nH]c2=O)c2ncc(-c3ccc(NS(C)(=O)=O)cc3)cc12 | 123 nM | 16 nM |
| COc1c(C(C)(C)C)cc(-c2ccc[nH]c2=O)c2ncc(-c3ccc(NS(C)(=O)=O)cc3)cc12 | 25 nM | 4 nM |
| COc1c(C(C)(C)C)cc(N2CCC(=O)NC2=O)c2ncc(-c3ccc(NS(C)(=O)=O)cc3)cc12 | 48 nM | 10 nM |

tested on: not listed separately; assay: Ratio of EC50 for Hepatitis C virus genotype 1a H77 to EC50 for Hepatitis C virus genotype 1b Con1; format: functional; conditions: not given

| SMILES | Ratio EC50 |
| --- | --- |
| COc1c(C(C)(C)C)cc(-n2ccc(=O)[nH]c2=O)c2ncc(-c3ccc(NS(C)(=O)=O)cc3)cc12 | 2.2 |
| COc1c(C(C)(C)C)cc(-c2ccc[nH]c2=O)c2ncc(-c3ccc(NS(C)(=O)=O)cc3)cc12 | 1.7 |
| COc1c(C(C)(C)C)cc(N2CCC(=O)NC2=O)c2ncc(-c3ccc(NS(C)(=O)=O)cc3)cc12 | 1.4 |

tested on: Hepatocyte; assay: Intrinsic clearance in rat hepatocytes assessed per 10^6 cells; format: ADME, cell-based; conditions: not given
How it was run: (§1)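 Suspended hepatocytes (about 1.0×10^6 cells/mL) in Williams' medium E with glutamine, antibiotics, insulin, dexamethasone and 10% FCS, 37 °C, 5% CO2, shaken at 900 rpm. Compound at 0.1–10.0 μM. Stopped with methanol plus internal standard at 2–180 min. Parent remaining by LC/MS/MS peak area ratio, in duplicate.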

| SMILES | CLH |
| --- | --- |
| COc1c(C(F)(F)F)cc(-n2ccc(=O)[nH]c2=O)c2ncc(-c3ccc(NS(C)(=O)=O)cc3)cc12 | 1.8 uL/min/10^6 cells |
| COc1c(CC(F)(F)F)cc(-n2ccc(=O)[nH]c2=O)c2ncc(-c3ccc(NS(C)(=O)=O)cc3)cc12 | 3.7 uL/min/10^6 cells |
| COc1c(C2(C(F)F)CC2)cc(-n2ccc(=O)[nH]c2=O)c2ncc(-c3ccc(NS(C)(=O)=O)cc3)cc12 | 1.7 uL/min/10^6 cells |
| COc1c(C(C)(C)C)cc(-n2ccc(=O)[nH]c2=O)c2ncc(-c3ccc(NS(C)(=O)=O)cc3)cc12 | 20 uL/min/10^6 cells |

tested on: Hepatocyte; assay: Intrinsic clearance in human hepatocytes assessed per 10^6 cells; format: ADME, cell-based; conditions: not given; how it was run: as §1

| SMILES | CLH |
| --- | --- |
| COc1c(C(F)(F)F)cc(-n2ccc(=O)[nH]c2=O)c2ncc(-c3ccc(NS(C)(=O)=O)cc3)cc12 | 1.5 uL/min/10^6 cells |
| COc1c(CC(F)(F)F)cc(-n2ccc(=O)[nH]c2=O)c2ncc(-c3ccc(NS(C)(=O)=O)cc3)cc12 | 0.8 uL/min/10^6 cells |
| COc1c(C2(C(F)F)CC2)cc(-n2ccc(=O)[nH]c2=O)c2ncc(-c3ccc(NS(C)(=O)=O)cc3)cc12 | 0.1 uL/min/10^6 cells |
| COc1c(C(C)(C)C)cc(-n2ccc(=O)[nH]c2=O)c2ncc(-c3ccc(NS(C)(=O)=O)cc3)cc12 | 7.9 uL/min/10^6 cells |

tested on: not listed separately; assay: Thermodynamic solubility of the compound; format: physicochemical; conditions: read-out: Therm_solubility

| SMILES | solubility thermodynamic |
| --- | --- |
| COc1c(C(C)(C)C)cc(-c2ccc(C)[nH]c2=O)c2ncc(C#CCCNS(C)(=O)=O)cc12 | < 1 µg/mL |
| COc1c(C(C)(C)C)cc(-c2ccc[nH]c2=O)c2ncc(N3CC[C@H](CNS(C)(=O)=O)C3)cc12 | 11 µg/mL (≈ 22.7 µM) |
| Cc1ccc(-c2cc(C(C)(C)C)cc3cc(N4CCCC(CNS(C)(=O)=O)C4)cnc23)c(=O)[nH]1 (stereo unspecified) | 66 µg/mL (≈ 137 µM) |
| COc1c(C(C)(C)C)cc(-c2ccc(C)[nH]c2=O)c2ncc(CCCCNS(C)(=O)=O)cc12 | 168 µg/mL (≈ 356 µM) |

tested on: not listed separately; assay: Inhibition of N-terminal 6xHis-tagged Hepatitis C virus genotype 1b Con1 NS5B polymerase containing 21-amino acid deletion at C-terminus expressed in Escherichia coli using radiolabeled UTP as substrate after 2 hrs by scintillation counting analysis; design: species or system Hepatitis C virus (isolate Con1); conditions: not given
How it was run: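 GT-1b Con1 NS5B polymerase (NS5B570n-Con1) activity assay run with RNA template at 3 nM and enzyme at 3 nM. IC50 reported in nM.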

| SMILES | IC50 |
| --- | --- |
| COc1c(C(C)(C)C)cc(-c2ccc(C)[nH]c2=O)c2ncc(C#CCCNS(C)(=O)=O)cc12 | 5 nM |
| COc1c(C(C)(C)C)cc(-c2ccc[nH]c2=O)c2ncc(N3CC(CNS(C)(=O)=O)C3)cc12 | 3.5 nM |
| COc1c(C(C)(C)C)cc(-c2ccc[nH]c2=O)c2ncc(N3CC[C@H](CNS(C)(=O)=O)C3)cc12 | 0.2 nM |
| Cc1ccc(-c2cc(C(C)(C)C)cc3cc(N4CCCC(CNS(C)(=O)=O)C4)cnc23)c(=O)[nH]1 (stereo unspecified) | 625 nM |

tested on: Hepatitis C virus; assay: Antiviral activity against Hepatitis C virus genotype 1b Con1 infected in human 2209-23 cells after 72 hrs by luciferase reporter gene assay; format: functional, organism-based, Hepacivirus hominis; conditions: isolate Con1, 2209-23, 72 h
How it was run: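 Stable GT-1b Con1 subgenomic replicon cell line expressing a renilla luciferase reporter, used as the readout of inhibition. EC50 from luciferase signal, n 2.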

| SMILES | EC50 |
| --- | --- |
| COc1c(C(F)(F)F)cc(-n2ccc(=O)[nH]c2=O)c2ncc(-c3ccc(NS(C)(=O)=O)cc3)cc12 | 57 nM |
| COc1c(CC(F)(F)F)cc(-n2ccc(=O)[nH]c2=O)c2ncc(-c3ccc(NS(C)(=O)=O)cc3)cc12 | 119 nM |
| COc1c(C2(C(F)F)CC2)cc(-n2ccc(=O)[nH]c2=O)c2ncc(-c3ccc(NS(C)(=O)=O)cc3)cc12 | 16 nM |
| COc1c(C(C)(C)C)cc(-c2cc(F)c[nH]c2=O)c2ncc(-c3ccc(NS(C)(=O)=O)cc3)cc12 | 3.5 nM |
| CC(C)(C)c1cc(-c2cc(F)c[nH]c2=O)c2ncc(-c3ccc(NS(C)(=O)=O)cc3)cc2c1 | 16 nM |
| COc1c(C(C)(C)C)cc(-n2ccc(=O)[nH]c2=O)c2ncc(-c3ccc(NS(C)(=O)=O)cc3)cc12 | 3.2 nM |
| COc1c(C(C)(C)C)cc(-n2ccc(=O)[nH]c2=O)c2ccc(-c3ccc(NS(C)(=O)=O)cc3)cc12 | 1 nM |
| COc1c(C(C)(C)C)cc(-n2ccc(=O)[nH]c2=O)c2ccc(-c3ccc(NS(C)(=O)=O)cc3)nc12 | 12 nM |
| COc1c(C(C)(C)C)cc(-c2ccc[nH]c2=O)c2ncc(-c3ccc(NS(C)(=O)=O)cc3)cc12 | 3.1 nM |
| COc1c(C(C)(C)C)cc(-c2ccc(C)[nH]c2=O)c2ncc(-c3ccc(NS(C)(=O)=O)cc3)cc12 | 2 nM |
| COc1c(C(C)(C)C)cc(N2CCC(=O)NC2=O)c2ncc(-c3ccc(NS(C)(=O)=O)cc3)cc12 | 3.2 nM |
| COc1c(C(C)(C)C)cc(N2CCCNC2=O)c2ncc(-c3ccc(NS(C)(=O)=O)cc3)cc12 | 20 nM |
| COc1c(C(C)(C)C)cc(-c2cn(C)c(=O)[nH]c2=O)c2ncc(-c3ccc(NS(C)(=O)=O)cc3)cc12 | 1.5 nM |

tested on: Hepatitis C virus; assay: Antiviral activity against Hepatitis C virus genotype 1a H77 infected in human 2209-23 cells after 72 hrs by luciferase reporter gene assay; format: functional, organism-based, Hepacivirus hominis; conditions: genotype 1a H77, 2209-23, 72 h

| SMILES | EC50 |
| --- | --- |
| COc1c(C(C)(C)C)cc(-c2ccc(C)[nH]c2=O)c2ncc(C#CCCNS(C)(=O)=O)cc12 | 341 nM |
| COc1c(C(C)(C)C)cc(-c2ccc[nH]c2=O)c2ncc(N3CC(CNS(C)(=O)=O)C3)cc12 | 532 nM |
| COc1c(C(C)(C)C)cc(-c2ccc[nH]c2=O)c2ncc(N3CC[C@H](CNS(C)(=O)=O)C3)cc12 | 7.9 nM |
| Cc1ccc(-c2cc(C(C)(C)C)cc3cc(N4CCCC(CNS(C)(=O)=O)C4)cnc23)c(=O)[nH]1 (stereo unspecified) | > 1000 nM |
| COc1c(C(F)(F)F)cc(-n2ccc(=O)[nH]c2=O)c2ncc(-c3ccc(NS(C)(=O)=O)cc3)cc12 | 821 nM |
| COc1c(CC(F)(F)F)cc(-n2ccc(=O)[nH]c2=O)c2ncc(-c3ccc(NS(C)(=O)=O)cc3)cc12 | 839 nM |
| COc1c(C2(C(F)F)CC2)cc(-n2ccc(=O)[nH]c2=O)c2ncc(-c3ccc(NS(C)(=O)=O)cc3)cc12 | 95 nM |
| COc1c(C(C)(C)C)cc(-c2cc(F)c[nH]c2=O)c2ncc(-c3ccc(NS(C)(=O)=O)cc3)cc12 | 3.8 nM |
| CC(C)(C)c1cc(-c2cc(F)c[nH]c2=O)c2ncc(-c3ccc(NS(C)(=O)=O)cc3)cc2c1 | 25 nM |
| COc1c(C(C)(C)C)cc(-n2ccc(=O)[nH]c2=O)c2ncc(-c3ccc(NS(C)(=O)=O)cc3)cc12 | 7.2 nM |
| COc1c(C(C)(C)C)cc(-n2ccc(=O)[nH]c2=O)c2ccc(-c3ccc(NS(C)(=O)=O)cc3)cc12 | 4 nM |
| COc1c(C(C)(C)C)cc(-n2ccc(=O)[nH]c2=O)c2ccc(-c3ccc(NS(C)(=O)=O)cc3)nc12 | 83 nM |
| CC(C)(C)c1nc(-n2ccc(=O)[nH]c2=O)c2ccc(-c3ccc(NS(C)(=O)=O)cc3)cc2n1 | 17 nM |
| COc1c(C(C)(C)C)cc(-c2ccc[nH]c2=O)c2ncc(-c3ccc(NS(C)(=O)=O)cc3)cc12 | 5.2 nM |
| COc1c(C(C)(C)C)cc(-c2ccc(C)[nH]c2=O)c2ncc(-c3ccc(NS(C)(=O)=O)cc3)cc12 | 4.2 nM |
| COc1c(C(C)(C)C)cc(N2CCC(=O)NC2=O)c2ncc(-c3ccc(NS(C)(=O)=O)cc3)cc12 | 4.6 nM |
| COc1c(C(C)(C)C)cc(N2CCCNC2=O)c2ncc(-c3ccc(NS(C)(=O)=O)cc3)cc12 | 64 nM |
| COc1c(C(C)(C)C)cc(-c2cn(C)c(=O)[nH]c2=O)c2ncc(-c3ccc(NS(C)(=O)=O)cc3)cc12 | 3 nM |
| COc1c(C(C)(C)C)cc(-c2ccc(C)[nH]c2=O)c2ncc(CCCCNS(C)(=O)=O)cc12 | > 1000 nM |
